Activity calls are given as the source filed them. The calls are words filed in the database; no cut-off is given here.
Legend:
[1] = test system: Radical scavenging activity; assay: Antioxidant activity assessed by DPPH radical scavenging assay; assay type: functional
Procedure, shortened: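 Test samples at several concentrations in EtOH mixed 1:1 by volume with a 200 μM DPPH solution in EtOH. After 1 min shaking, incubated 30 min at room temperature in the dark, then A517 read. Sample-only wells without DPPH corrected for colour. Done in triplicate, reported as mean ± SD. IC50 is the sample concentration scavenging 50% of DPPH.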

[2] = Antioxidant activity assessed by ORAC assay; assay type: functional
Procedure, shortened: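 Samples at several concentrations combined with potassium phosphate buffer (7.5 mM as added) and sodium fluorescein probe (63 nM as added), then preincubated 5 min at 37 °C. Reaction started with AAPH (12.8 mM as added). Fluorescence (ex 485/em 538 nm) read every 2 min until decay neared zero. Trolox standard. Done in triplicate, reported as mean ± SD in μmol Trolox equivalents per μmol sample.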

RAW = assay: Inhibition of LPS and IFN-gamma-activated NO production in murine RAW 264.7 cells; conditions: Mus musculus
[3] = Cytotoxicity against murine RAW 264.7 cells by MTT assay; assay type: cell-based; conditions: mouse
Procedure, shortened: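 MTT viability measured in RAW 264.7 cultures from the LPS/IFN-γ-stimulated NO assay, in duplicate, to flag cytotoxic concentration ranges.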

## O=C1O[C@H]([C@@H](O)CO)C(O)=C1O [ASCORBIC ACID]
[1]
  IC50: 18 µM

## COc1cc(O)cc2c1-c1ccc(O)cc1C2=O [NOBILONE]
[2]
  Activity: Active
RAW
  IC50: 38.1 µM
[1]
  IC50: > 200 µM

## COc1cc(O)cc(CCc2ccc(O)c(OC)c2)c1 [GIGANTOL]
[2]
  Activity: Active
RAW
  IC50: 32.9 µM
[1]
  IC50: 56.4 µM

## COc1ccc(CCc2cc(OC)c(OC)c(OC)c2)cc1OC
[2]
  Activity: inactive
RAW
  IC50: 48.2 µM
[1]
  IC50: > 200 µM

## Cc1cc(C(C)(C)C)c(O)c(C(C)(C)C)c1 [BUTYLATED HYDROXYTOLUENE]
[1]
  IC50: 90.9 µM

## COc1ccc(CCc2cc(OC)c(O)c(OC)c2)cc1OC
[2]
  Activity: Active
[3]
  Activity: Toxic
[1]
  IC50: 14 µM

## COc1cc(CCc2cc(OC)c(O)c(OC)c2)ccc1O [MOSCATILIN]
[2]
  Activity: Active
RAW
  IC50: 36.8 µM
[1]
  IC50: 14.5 µM

## COc1cc(O)cc2c1-c1c(O)ccc(O)c1C2=O
[2]
  Activity: Active
RAW
  IC50: 13.4 µM
[1]
  IC50: 16.2 µM

## COc1cccc(CCc2cc(O)c(O)c(OC)c2)c1
[1]
  IC50: 40.3 µM

## COc1cc(CCc2cc(OC)c(OC)c(OC)c2)ccc1O
[2]
  Activity: Active
[3]
  Activity: Toxic
[1]
  IC50: 21.8 µM

## COc1cc(CC(O)c2cc(OC)c(O)c(OC)c2)ccc1O (stereo not given) [NOBILIN D]
[2]
  Activity: Active
RAW
  IC50: 15.3 µM
[1]
  IC50: 19.9 µM

## COc1cccc(CCc2cc(OC)c(O)c3c2C(Cc2cccc(OC)c2)c2cc(O)c(O)c(OC)c2O3)c1 (stereo not given) [NOBILIN E]
RAW
  IC50: 19.2 µM
[1]
  IC50: 21 µM

## Oc1ccc(/C=C/c2cc(O)cc(O)c2)cc1 [RESVERATROL]
RAW
  IC50: 23.5 µM

From ChEMBL document CHEMBL1138407, “Bioactive bibenzyl derivatives and fluorenones from Dendrobium nobile” (J Nat Prod, 2007)
